Laboratory results: ChEMBL document CHEMBL1649143, “In vitro activities of fluconazole and voriconazole against clinical isolates of Candida spp. determined by disk diffusion testing in Turin, Italy” (2009)
In brackets after ≈: the same amount, converted by molar mass.

Legend:
[1] = test system: Candida albicans; assay: Antifungal activity against Candida albicans assessed as percent resistant isolates at 25 ug/disc by CLSI M44-A disk diffusion method; assay type: functional
Summary of the method: (§1)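 Agar disk diffusion per CLSI M44-A on clinical Candida isolates collected in Turin, Italy; 1,024 isolates tested in total. Each isolate was classed as susceptible (S), susceptible-dose dependent (SDD) or resistant (R), and the percentage of isolates per species in each category was reported.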

[2] = test system: Nakaseomyces glabratus; assay: Antifungal activity against Candida glabrata assessed as percent susceptible isolates at 25 ug/disc by CLSI M44-A disk diffusion method; assay type: functional; summary of the method: as §1
[3] = test system: Nakaseomyces glabratus; assay: Antifungal activity against Candida glabrata assessed as dose dependent percent susceptible isolates at 25 ug/disc by CLSI M44-A disk diffusion method; assay type: functional; summary of the method: as §1
[4] = test system: Nakaseomyces glabratus; assay: Antifungal activity against Candida glabrata assessed as percent resistant isolates at 25 ug/disc by CLSI M44-A disk diffusion method; assay type: functional; summary of the method: as §1
[5] = test system: Candida tropicalis; assay: Antifungal activity against Candida tropicalis assessed as percent susceptible isolates at 25 ug/disc by CLSI M44-A disk diffusion method; assay type: functional; summary of the method: as §1
[6] = test system: Candida tropicalis; assay: Antifungal activity against Candida tropicalis assessed as dose dependent percent susceptible isolates at 25 ug/disc by CLSI M44-A disk diffusion method; assay type: functional; summary of the method: as §1
[7] = test system: Candida tropicalis; assay: Antifungal activity against Candida tropicalis assessed as percent resistant isolates at 25 ug/disc by CLSI M44-A disk diffusion method; assay type: functional; summary of the method: as §1
[8] = test system: Candida parapsilosis; assay: Antifungal activity against Candida parapsilosis assessed as percent susceptible isolates at 25 ug/disc by CLSI M44-A disk diffusion method; assay type: functional; summary of the method: as §1
[9] = test system: Candida parapsilosis; assay: Antifungal activity against Candida parapsilosis assessed as dose dependent percent susceptible isolates at 25 ug/disc by CLSI M44-A disk diffusion method; assay type: functional; summary of the method: as §1
[10] = test system: Pichia kudriavzevii; assay: Antifungal activity against Candida krusei assessed as percent susceptible isolates at 25 ug/disc by CLSI M44-A disk diffusion method; assay type: functional; summary of the method: as §1
[11] = test system: Pichia kudriavzevii; assay: Antifungal activity against Candida krusei assessed as dose dependent percent susceptible isolates at 25 ug/disc by CLSI M44-A disk diffusion method; assay type: functional; summary of the method: as §1
[12] = test system: Pichia kudriavzevii; assay: Antifungal activity against Candida krusei assessed as percent resistant isolates at 25 ug/disc by CLSI M44-A disk diffusion method; assay type: functional; summary of the method: as §1
[13] = test system: Kluyveromyces marxianus; assay: Antifungal activity against Candida kefyr assessed as percent susceptible isolates at 25 ug/disc by CLSI M44-A disk diffusion method; assay type: functional; summary of the method: as §1
[14] = test system: Kluyveromyces marxianus; assay: Antifungal activity against Candida kefyr assessed as percent resistant isolates at 25 ug/disc by CLSI M44-A disk diffusion method; assay type: functional; summary of the method: as §1
[15] = test system: Pichia norvegensis; assay: Antifungal activity against Candida norvegensis assessed as dose dependent percent susceptible isolates at 25 ug/disc by CLSI M44-A disk diffusion method; assay type: functional; summary of the method: as §1
[16] = test system: Pichia norvegensis; assay: Antifungal activity against Candida norvegensis assessed as percent resistant isolates at 25 ug/disc by CLSI M44-A disk diffusion method; assay type: functional; summary of the method: as §1
[17] = Antifungal activity against Candida holmii assessed as percent susceptible isolates at 25 ug/disc by CLSI M44-A disk diffusion method; assay type: functional; details: Kazachstania exigua
Summary of the method: (§2)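 Clinical yeast isolates tested by agar disk diffusion per CLSI M44-A. Zone diameters were converted to MICs by an automated zone-reading system applying species-specific linear regression against reference dilution MICs. Isolates were classed as susceptible, susceptible-dose dependent or resistant using CLSI MIC breakpoints, and reported as number and percent susceptible per species.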

[18] = Antifungal activity against Candida humicola assessed as percent susceptible isolates at 25 ug/disc by CLSI M44-A disk diffusion method; assay type: functional; summary of the method: as §2
[19] = test system: [Candida] intermedia; assay: Antifungal activity against Candida intermedia assessed as percent susceptible isolates at 25 ug/disc by CLSI M44-A disk diffusion method; assay type: functional, Sungouiella intermedia; summary of the method: as §2
[20] = test system: Pichia fermentans; assay: Antifungal activity against Candida lambica assessed as percent susceptible isolates at 25 ug/disc by CLSI M44-A disk diffusion method; assay type: functional; summary of the method: as §2
[21] = test system: Clavispora lusitaniae; assay: Antifungal activity against Candida lusitaniae assessed as percent susceptible isolates at 25 ug/disc by CLSI M44-A disk diffusion method; assay type: functional; summary of the method: as §2
[22] = Antifungal activity against Candida membranifaciens assessed as percent susceptible isolates at 25 ug/disc by CLSI M44-A disk diffusion method; assay type: functional; summary of the method: as §2
[23] = test system: Diutina rugosa; assay: Antifungal activity against Candida rugosa assessed as percent susceptible isolates at 25 ug/disc by CLSI M44-A disk diffusion method; assay type: functional; summary of the method: as §2
[24] = test system: Cyberlindnera jadinii; assay: Antifungal against Candida utilis assessed as percent susceptible isolates at 25 ug/disc by CLSI M44-A disk diffusion method; assay type: functional; summary of the method: as §2
[25] = test system: Candida albicans; assay: Antifungal activity against Candida albicans by reference dilution method; assay type: functional
[26] = test system: Nakaseomyces glabratus; assay: Antifungal activity against Candida glabrata by reference dilution method; assay type: functional
[27] = test system: Candida tropicalis; assay: Antifungal activity against Candida tropicalis by reference dilution method; assay type: functional
[28] = test system: Candida parapsilosis; assay: Antifungal activity against Candida parapsilosis by reference dilution method; assay type: functional; details: Lodderomyces parapsilosis
[29] = test system: Pichia kudriavzevii; assay: Antifungal activity against Candida krusei by reference dilution method; assay type: functional
[30] = test system: Kluyveromyces marxianus; assay: Antifungal activity against Candida kefyr by reference dilution method; assay type: functional
[31] = test system: Pichia norvegensis; assay: Antifungal activity against Candida norvegensis by reference dilution method; assay type: functional
[32] = test system: Candida; assay: Antifungal activity against Candida sp. by reference dilution method; assay type: functional
[33] = test system: Candida albicans; assay: Antifungal activity against Candida albicans assessed as percent susceptible isolates at 25 ug/disc by CLSI M44-A disk diffusion method; assay type: functional; summary of the method: as §1
[34] = test system: Candida albicans; assay: Antifungal activity against Candida albicans assessed as dose dependent percent susceptible isolates at 25 ug/disc by CLSI M44-A disk diffusion method; assay type: functional; summary of the method: as §1

For OC(Cn1cncn1)(Cn1cncn1)c1ccc(F)cc1F [FLUCONAZOLE], which Activity [1] is on record?
Its Activity is 1%.

What about the Activity [2] of the same compound?
The Activity was 82%.

What about the Activity [3] of the same compound?
The Activity was 9%.

And the Activity [4]?
Its Activity is 9%.

What about the Activity [5] of the same compound?
The Activity was 92%.

What about the Activity [6] of the same compound?
The Activity was 3%.

And the Activity [7]?
The Activity was 5%.

What about the Activity [8] of the same compound?
The Activity was 96%.

And the Activity [9]?
The Activity was 4%.

What about the Activity [10] of the same compound?
The Activity was 11%.

What about the Activity [11] of the same compound?
The Activity was 21%.

What about the Activity [12] of the same compound?
The Activity was 68%.

What about the Activity [13] of the same compound?
The Activity was 96%.

What about the Activity [14] of the same compound?
Its Activity is 4%.

And the Activity [15]?
Its Activity is 21%.

And the Activity [16]?
Its Activity is 79%.

What about the Activity [17] of the same compound?
Its Activity is 92.9%.

What about the Activity [18] of the same compound?
The Activity was 92.9%.

And the Activity [19]?
The Activity was 92.9%.

And the Activity [20]?
Its Activity is 92.9%.

What about the Activity [21] of the same compound?
Its Activity is 92.9%.

What about the Activity [22] of the same compound?
The Activity was 92.9%.

What about the Activity [23] of the same compound?
Its Activity is 92.9%.

And the Activity [24]?
Its Activity is 92.9%.

What about the MIC50 [25] of the same compound?
The MIC50 was 0.5 µg/mL (≈ 1.63 µM).

And the MIC90 [25]?
The MIC90 was 4 µg/mL (≈ 13.1 µM).

And the MIC50 [26]?
Its MIC50 is 4 µg/mL (≈ 13.1 µM).

What about the MIC90 [26] of the same compound?
The MIC90 was 64 µg/mL (≈ 209 µM).

And the MIC50 [27]?
The MIC50 was 2 µg/mL (≈ 6.53 µM).

What about the MIC90 [27] of the same compound?
The MIC90 was 16 µg/mL (≈ 52.2 µM).

And the MIC50 [28]?
The MIC50 was 0.5 µg/mL (≈ 1.63 µM).

What about the MIC90 [28] of the same compound?
The MIC90 was 4 µg/mL (≈ 13.1 µM).

And the MIC50 [29]?
Its MIC50 is 128 µg/mL (≈ 418 µM).

What about the MIC90 [29] of the same compound?
The MIC90 was 256 µg/mL (≈ 836 µM).

What about the MIC50 [30] of the same compound?
The MIC50 was 0.25 µg/mL (≈ 0.816 µM).

And the MIC90 [30]?
Its MIC90 is 0.25 µg/mL (≈ 0.816 µM).

What about the MIC50 [31] of the same compound?
Its MIC50 is 128 µg/mL (≈ 418 µM).

What about the MIC90 [31] of the same compound?
The MIC90 was 256 µg/mL (≈ 836 µM).

And the MIC50 [32]?
Its MIC50 is 2 µg/mL (≈ 6.53 µM).

And the MIC90 [32]?
The MIC90 was 128 µg/mL (≈ 418 µM).

What about the Activity [33] of the same compound?
Its Activity is 98%.

And the Activity [34]?
Its Activity is 1%.
